Values after ≈ are worked out from the molar mass of the structure shown.
Legend:
[1] = system: Mycobacterium tuberculosis; test: Antimycobacterial activity against rifampin and isoniazid-susceptible Mycobacterium tuberculosis H37Rv ATCC 27294 after 5 days by Alamar blue assay; assay type: functional; details: 120 h
Procedure, shortened: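 Microplate Alamar Blue assay in Middlebrook 7H9 broth; compounds serially diluted on the plate, final concentrations […]. Plates sealed and incubated 37 °C for 5 days, then 1:1 Alamar Blue reagent/10% Tween 80 added and incubated a further 24 h. Blue scored as no growth, pink as growth; MIC is the lowest concentration preventing the blue-to-pink change.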

[2] = Cytotoxicity against mouse macrophages assessed as cell viability at 100 ug/mL after 18 hrs by MTT assay; assay type: cell-based, Macrophage; details: read-out: Activity
Procedure, shortened: (§1)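 Murine macrophages plated at 2.5 × 10⁶ cells/mL and held 1 h at 37 °C under 5% CO₂. Nonadherent cells were then flushed off with RPMI 1640. Adherent cells were exposed in triplicate to compound at 0.1, 1.0, 10.0 or 100, medium alone (live control) or 3% tween 20 (dead control). After 18 h MTT was added for 4 h. Formazan was dissolved in DMSO and A540 read.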

[3] = Cytotoxicity against mouse macrophages assessed as cell viability at 10 ug/mL after 18 hrs by MTT assay; assay type: cell-based, Macrophage; details: read-out: Activity; procedure, shortened: as §1
[4] = Cytotoxicity against mouse macrophages assessed as cell viability at 1 ug/mL after 18 hrs by MTT assay; assay type: cell-based, Macrophage; details: read-out: Activity; procedure, shortened: as §1
[5] = Cytotoxicity against mouse macrophages assessed as cell viability at 0.1 ug/mL after 18 hrs by MTT assay; assay type: cell-based, Macrophage; details: read-out: Activity; procedure, shortened: as §1

Row | Structure (SMILES) | MIC [1] | viability at 18 h, 100 ug/mL [2] | viability at 18 h, 10 ug/mL [3] | viability at 18 h, 1 ug/mL [4] | viability at 18 h, 0.1 ug/mL [5]
1 | O=C(N/N=C/c1ccccc1F)c1ccncc1 | 3.12 µg/mL (≈ 12.8 µM) |  |  |  | 
2 | O=C(N/N=C/c1cccc(F)c1)c1ccncc1 | 3.12 µg/mL (≈ 12.8 µM) |  |  |  | 
3 | O=C(N/N=C/c1cccc(O)c1)c1ccncc1 | 1.25 µg/mL (≈ 5.18 µM) |  |  |  | 
4 | N#Cc1ccc(/C=N/NC(=O)c2ccncc2)cc1 | 5 µg/mL (≈ 20 µM) |  |  |  | 
5 | O=C(N/N=C/c1ccccc1Br)c1ccncc1 | 5 µg/mL (≈ 16.4 µM) |  |  |  | 
6 | COc1ccc(/C=N/NC(=O)c2ccncc2)cc1 | 5 µg/mL (≈ 19.6 µM) |  |  |  | 
7 | N#Cc1ccccc1/C=N/NC(=O)c1ccncc1 | 0.62 µg/mL (≈ 2.48 µM) | 95% | 100% | 100% | 100%
8 | COc1cccc(/C=N/NC(=O)c2ccncc2)c1 | 5 µg/mL (≈ 19.6 µM) |  |  |  | 
9 | O=C(N/N=C/c1ccccc1Cl)c1ccncc1 | 1.25 µg/mL (≈ 4.81 µM) |  |  |  | 
10 | N#Cc1cccc(/C=N/NC(=O)c2ccncc2)c1 | 1.25 µg/mL (≈ 4.99 µM) |  |  |  | 
11 | O=C(N/N=C/c1cccc(Br)c1)c1ccncc1 | 2.5 µg/mL (≈ 8.22 µM) |  |  |  | 
12 | O=C(N/N=C/c1ccc(Br)cc1)c1ccncc1 | 5 µg/mL (≈ 16.4 µM) |  |  |  | 
13 | O=C(N/N=C/c1cccc([N+](=O)[O-])c1)c1ccncc1 | 5 µg/mL (≈ 18.5 µM) |  |  |  | 
14 | O=C(N/N=C/c1ccc(Cl)cc1)c1ccncc1 | 0.31 µg/mL (≈ 1.19 µM) | 96% | 97% | 97% | 100%
15 | O=C(N/N=C/c1ccc(F)cc1)c1ccncc1 | 0.31 µg/mL (≈ 1.27 µM) | 96% | 97% | 100% | 100%
16 | CCOc1ccccc1/C=N/NC(=O)c1ccncc1 | 1.25 µg/mL (≈ 4.64 µM) |  |  |  | 
17 | CCOc1cccc(/C=N/NC(=O)c2ccncc2)c1 | 1.25 µg/mL (≈ 4.64 µM) |  |  |  | 
18 | COc1ccccc1/C=N/NC(=O)c1ccncc1 | 0.31 µg/mL (≈ 1.21 µM) | 98% | 100% | 100% | 100%
19 | O=C(N/N=C/c1ccccc1[N+](=O)[O-])c1ccncc1 | 5 µg/mL (≈ 18.5 µM) |  |  |  | 
20 | NNC(=O)c1ccncc1 [ISONIAZID] | 0.2 µg/mL (≈ 1.46 µM) |  |  |  | 
21 | O=C(N/N=C/c1cccc(Cl)c1)c1ccncc1 [N'-(3-CHLOROBENZYLIDENE)ISONICOTINOHYDRAZIDE] | 0.31 µg/mL (≈ 1.19 µM) | 100% | 100% | 100% | 100%
22 | O=C(N/N=C/c1ccc([N+](=O)[O-])cc1)c1ccncc1 [N'-(4-NITROBENZYLIDENE)ISONICOTINOHYDRAZIDE] | 1.25 µg/mL (≈ 4.63 µM) |  |  |  | 
23 | O=C(N/N=C/c1ccccc1)c1ccncc1 [N'-BENZYLIDENE ISONICOTINOHYDRAZIDE] | 3.12 µg/mL (≈ 13.9 µM) |  |  |  | 
24 | CO[C@H]1/C=C/O[C@@]2(C)Oc3c(C)c(O)c4c(O)c(c(/C=N/N5CCN(C)CC5)c(O)c4c3C2=O)NC(=O)/C(C)=C\C=C\[C@H](C)[C@H](O)[C@@H](C)[C@@H](O)[C@@H](C)[C@H](OC(C)=O)[C@@H]1C [RIFAMPIN] | 1 µg/mL (≈ 1.22 µM) |  |  |  | 

From ChEMBL document CHEMBL1141661, “Synthesis and anti-mycobacterial activity of (E)-N'-(monosubstituted-benzylidene)isonicotinohydrazide derivatives” (Eur J Med Chem, 2008)
